# Sampled rows, rich in hits. Any-hit rate of the full collection: about 2.9%.
# proKLK7 act: activators of human kallikrein-7 zymogen. P49862. purified proKLK7, EDANS-DABCYL substrate fluorescence; 100% is mature enzyme control, 0% vehicle. activation, % at 7 µM. hit rate 0.9% among 370,000;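 active = activation above the mean of all tested compounds plus 3 SD, computed per campaign excluding outliers beyond control limits, cut at about 13% in these data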
# Runt-CBFb FRET: inhibitors of human RUNX1 Runt domain binding to CBFb. Q01196+Q13951. Cerulean-Runt/Venus-CBFb FRET ratio 530/480, 1 h. inhibition, % at 20 µM. hit rate 0.46% among 220,000. AID 1496;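 active = inhibition over about 50% at 20 µM in the single-dose screen, limit read from the data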
#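 Measured by: fluorescence energy transfer, 422 nm excitation, 530/480 nm emission; Assay system: Cerulean-Runt domain; Medium: Tris pH 7.5 buffer with BSA; Measure: loss of energy transfer signal; Controls: 5 µM unlabeled CBFb as full-inhibition high control; Incubation: protein complex preformed 1 h, compound exposure 1 h, room temperature, dark.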
# Wee1 degr inh: blocks degradation of human Wee1 kinase; reporter increase, % at 5 µM; hit rate 1.2% among 220,000; HeLa Luc-Wee1K328M stability, luciferase luminescence; 100% = proteasome inhibitor MG132 effect;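 active = activation above the mean of all tested compounds plus 3 SD, set per screening run, cut at about 8.8% in these data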;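 also: cells exposed to compound for 20 h before luminescence read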
# Target sequence (P30291 whole entry K328M): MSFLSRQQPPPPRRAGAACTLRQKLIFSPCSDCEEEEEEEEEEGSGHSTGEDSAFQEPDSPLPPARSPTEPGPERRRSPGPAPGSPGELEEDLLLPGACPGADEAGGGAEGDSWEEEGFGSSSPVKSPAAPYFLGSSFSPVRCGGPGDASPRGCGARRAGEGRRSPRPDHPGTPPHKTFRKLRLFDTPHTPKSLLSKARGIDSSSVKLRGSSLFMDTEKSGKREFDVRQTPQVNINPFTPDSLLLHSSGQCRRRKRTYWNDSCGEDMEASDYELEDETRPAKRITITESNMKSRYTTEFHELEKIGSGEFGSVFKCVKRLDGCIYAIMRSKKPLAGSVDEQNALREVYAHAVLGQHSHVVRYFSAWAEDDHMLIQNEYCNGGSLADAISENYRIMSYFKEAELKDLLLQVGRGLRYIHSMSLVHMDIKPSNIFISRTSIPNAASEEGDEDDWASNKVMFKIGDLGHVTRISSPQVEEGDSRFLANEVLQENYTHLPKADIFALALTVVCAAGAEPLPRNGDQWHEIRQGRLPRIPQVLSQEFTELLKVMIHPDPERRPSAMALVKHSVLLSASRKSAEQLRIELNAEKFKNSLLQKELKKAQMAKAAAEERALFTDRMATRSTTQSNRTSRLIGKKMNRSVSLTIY
# Runt-SMMHC FRET: blocks binding of human RUNX1 Runt domain to CBFb-SMMHC. Q01196+Q13951. inhibition, % at 20 µM. AID 1434. Cerulean-Runt/Venus-CBFb-SMMHC FRET ratio 530/480, 1 h. hit rate 0.74% among 220,000;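 active = mean inhibition across duplicate retests at 20 µM reaching about 50%, limit read from the data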;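 also: inhibitors lower the FRET ratio by blocking Runt binding to CBFb-SMMHC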
# AI-2 QS modul: modulators of Vibrio harveyi AI-2 quorum sensing system; Vibrio harveyi JMH597 AI-2 luminescence/OD600 ratio, 9 h; active compounds read low; strain lacks LuxN and CqsS sensors; 0 = neutral-control median; activity change, % at 7.5 µM; hit rate 0.4% among 300,000; in the data active = activity change below about -75%, passing the limit was not always enough; inconclusive = no clear call, values can overlap the other calls;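 also: luminescence divided by OD600 gain over 9 h not by final OD600 alone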
# RanGTP-Impb inh: inhibitors of RanGTP-importin-beta interaction, primary screen, biochemical, FRET, CFP-Ran, YFP-importin-beta, homogeneous. cell-free CFP-Ran/YFP-importin-beta FRET ratio. inhibition, % (concentration not given with the values). hit rate 1.1% among 300,000;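 active = more than half of the replicate wells show a fall in the fluorescence ratio signal beyond about 16%, limit read from the data, passing the limit was not always enough; inconclusive = exactly half of the replicate wells pass the set limit; inactive = fewer than half of replicates pass the limit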
# YIC counter: counter-screen: alters YIC FRET probe signal. Purified YIC probe, intramolecular FRET ratio YFP/CFP. shares compounds with RanGTP-Impb inh. IC50, µM. hit rate 40% among 1,000;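 active = fitted half-maximal inhibitory concentration no more than tenfold above the top dose tested; inconclusive = flat fit with 30 to 70% activity, or poor fit; inactive = half-maximal concentration beyond tenfold above the top dose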
# A number is an active result; - = inactive; ? = inconclusive; . = no result given.
SMILES,proKLK7 act,Runt-CBFb FRET,Wee1 degr inh,Runt-SMMHC FRET,AI-2 QS modul,RanGTP-Impb inh,YIC counter
CCC1(C(=O)OC)NC(c2cccc(F)c2)C2C(=O)N(C)C(=O)C21 (configuration not stated),-,.,-,.,-,20,-
C=CCN1C(=O)c2ccc(C(=O)N(CC)CC(=O)Nc3c(F)cccc3F)cc2C1=O,-,.,.,.,-,-,.
CCCCCCCCN1C(=O)[C@H](CC(=O)N2CCC(c3ccccc3)CC2)C[C@@]2(C(=O)OC)CCCCC=C12,-,.,.,.,.,.,.
CCC(=O)NCCNc1nc2cc(C)c(C)cc2cc1C#N,-,-,-,-,-,34,14
CC1(C)C(=O)Nc2ccccc2N1C(=O)COc1ccc(C#N)cc1,-,.,.,.,.,.,.
COc1ccc(C(=O)Oc2c(CN3CCOCC3)cc(Cl)c3cccnc23)cc1,-,-,-,-,-,25.2,-
Cc1ccc2cc(C#N)c(NCCNC(=O)C3CC3)nc2c1C,-,-,-,103,-,16,47
CCCCOc1ccccc1C(=O)NCC(=O)O,-,-,-,-,-,-,.
COc1ccc(-c2nc3ccc(C(=O)NCCCN4CCOCC4)cc3nc2-c2ccc(OC)cc2)cc1,-,.,.,.,-,21,22
CC(C)NC(=O)N(C)C[C@H]1OCc2cn(nn2)CCCC(=O)N([C@H](C)CO)C[C@@H]1C,-,.,.,.,.,.,.
CCOC(=O)[C@]12CCCCC/C=C\1N(Cc1ccc(OC)cc1)C(=O)[C@H]2CC(=O)NCC1CCCCC1,-,.,.,.,.,.,.
COc1ccccc1-c1coc2cc(O)cc(O)c2c1=O,-,-,-,-,-,-,.
COc1ccc(C2C3=C(CCCC3=O)Nc3c(-c4ccccc4)c(C)nn32)cc1 (configuration not stated),.,-,-,-,-,-,.
CCc1nc2c(OCc3ccc(C(F)(F)F)cc3)cccn2c1N(C=O)Cc1ccc(OC)cc1,-,.,.,.,.,.,.
CCOC(=O)CC(=O)CSc1nc2c(cc1C#N)CCC2,-,-,-,-,-,16,24
CC(C)(C)c1ccc(S(=O)(=O)NCC(=O)N2CCN(C(=O)c3ccco3)CC2)cc1,-,-,-,-,-,21,-
CCOC(=O)c1sc(NC(=O)CSc2nc(C)cc(C)n2)c(C#N)c1C,-,-,-,-,-,20.6,-
COc1cccc(C(=O)Oc2c(CN3CCOCC3)cc(Cl)c3cccnc23)c1,-,-,-,-,-,-,.
O=C(Oc1c(CN2CCOCC2)cc(Cl)c2cccnc12)c1ccc(F)cc1,-,-,-,-,-,?,.
COCCN(C(=O)COC(=O)CCS(=O)(=O)c1ccccc1)c1c(N)n(Cc2ccccc2)c(=O)[nH]c1=O,-,.,.,.,-,-,.
CCN(CC)C(=O)c1cccc(-c2csc(C(O)c3cccc(Cl)c3)n2)c1 (configuration not stated),-,.,.,.,.,.,.
Cc1ccc(CN2CCN(Cc3nc4c(s3)CCCC4)CC2CCO)cc1 (configuration not stated),-,-,-,-,-,-,.
Cc1cc(C)c2c(c1)/C(=c1/sc3n(c1=O)CN(c1ccccc1)CN=3)C(=O)N2,-,-,-,-,-,54,-
COC(=O)c1cc(C)nc2c1c(C)nn2-c1ccccc1,-,.,.,.,.,.,.
Cc1ccc(-c2nc(Nc3cccc(O)c3)c3ccccc3n2)cc1,-,.,.,.,-,-,.
SMILES,proKLK7 act,Runt-CBFb FRET,Wee1 degr inh,Runt-SMMHC FRET,AI-2 QS modul,RanGTP-Impb inh,YIC counter
COc1cc(NC(=O)COc2cc3oc(=O)cc(C)c3cc2Cl)cc(OC)c1OC,-,.,.,.,-,?,.
COc1ccc(C(=O)/C=C/Nc2cccc(C)n2)cc1OC,-,-,-,-,-,20.2,26
O=C1CCCN2N=C(SCC(=O)N3N=C(c4ccc(Br)cc4)CC3c3ccc(F)cc3)SC2=N1 (configuration not stated),-,-,-,-,-,20.0,-
CCOC(=O)c1c(NC(=O)C2CCCCC2)sc2c1CCN(CC)C2,-,.,.,.,-,20,-
CCOC(=O)C1(CC2CCCCO2)CCN(C(=O)Nc2ccc3c(c2)OCO3)CC1 (configuration not stated),-,-,-,-,-,22,-
CN(Cc1ccc(F)cc1)C(=O)CN1C(=O)C2(OCCCO2)c2ccccc21,-,.,.,.,.,.,.
c1cncc(Nc2c3ccccc3nc3ccccc23)c1,-,.,.,.,-,34,-
c1ccc2sc(NC3=NCN(CCN4CCOCC4)CN3)nc2c1,-,-,-,-,-,28,-
O=C1CC(C(=O)N2CCN(c3ccccn3)CC2)CN1Cc1ccccc1Cl (configuration not stated),-,.,.,.,-,-,.
COC(=O)N(C)C[C@H]1OCc2cn(nn2)CCCC(=O)N([C@@H](C)CO)C[C@H]1C,.,.,.,.,.,.,-
COc1cccc(N2CCN(C(=O)c3cc4c(=O)n(Cc5ccccc5)ccc4nc3C)CC2)c1,-,.,.,.,-,16,-
Cc1cccc2cc(C#N)c(NCCNC(=O)COc3ccccc3)nc12,-,-,-,-,-,20,27
CCOC(=O)c1c(N2C(=O)Nc3ccccc3N2O)sc2c1CCCC2,-,-,-,-,-,20,-
COCc1ccc(CN2CCCC(CO)(Cc3ccccc3C)C2)o1 (configuration not stated),-,-,-,-,-,23,-
Cc1cc(C)c2cc(C#N)c(NCCNC(=O)c3ccncc3)nc2c1,-,.,.,.,.,.,.
COc1ccc(CNC(=O)COC(=O)Cc2ccc(Cl)cc2Cl)cc1,-,-,-,-,-,-,.
CC(=O)c1cccc(OCC(=O)N(C)CC(=O)Nc2ccc(F)cc2)c1,-,-,-,-,-,65,-
Cc1c(C(=O)N2CCC(N3CCSCC3)CC2)oc2c(F)cccc12,-,.,.,.,-,-,.
O=C(Nc1nc2ccc(S(=O)(=O)N3CCCCC3)cc2s1)c1cccnc1,-,-,-,-,-,22,-
COc1cc(C(=O)Oc2c(CN3CCOCC3)cc(Cl)c3cccnc23)cc(OC)c1OC,.,-,-,-,-,16.1,-
CC1=C(C(=O)OC(C)C)C(c2cccnc2)C2=C(CC(C)(C)CC2=O)N1 (configuration not stated),-,77,-,102,-,19,23
O=C(COC(=O)Cc1ccccc1[N+](=O)[O-])NCc1ccc(F)cc1,-,-,-,-,-,-,.
O=C(N/N=C/c1ccc(-c2ccccc2Cl)o1)c1ccccc1,-,-,-,-,-,21,-
Cc1ccc(N2NC(=O)/C(=C\c3cc4c(cc3[N+](=O)[O-])OCO4)C2=O)cc1C,-,-,-,-,-,25,-
COc1ccc(C(=O)OC(C)C(=O)NCC2CCCCC2)cc1S(=O)(=O)N1CCOCC1 (configuration not stated),-,.,.,.,.,.,.
O=C(CNc1nnnn1-c1ccccc1)N1CCCC1,-,.,.,.,.,.,.
